MLLE-PAM2 inh = inhibitors of PABP1 MLLE–PAM2 peptide binding, primary screen, biochemical, fluorescence polarization, FITC-PAM2, GST-MLLE | AID 588489, 2011 | hit rate 0.36% among 360,000 | Polyadenylate-binding protein 1 (Homo sapiens), P11940 | inhibition, % at 20 µM; in the data active means inhibition above about 35%, passing the limit was not always enough;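 further: plate controls were DMSO wells with GST-MLLE for no effect and wells lacking GST-MLLE protein for full effect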
HCV core dimer = inhibitors of HCV core protein dimerization, primary screen, biochemical, TR-FRET, high-throughput; inhibition, % at 5 µM; TR-FRET GST/Flag-core106 dimerization, 1536-well; hit rate 0.33% among 300,000;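 active means inhibition above the mean of all tested compounds plus 3 SD, set per screening campaign, cut at about 45% in these data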
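System: GST-tagged and Flag-tagged HCV core protein residues 1-106 / Input: core106 proteins, GST 13.5 nM and Flag 17 nM / Buffer or medium: KF-containing HEPES buffer, pH 7.45, DTT, CHAPS, BSA / Probe or stimulus: Eu-anti-GST and XL665-anti-Flag labelled anti-tag antibodies / Schedule: 4 h, 22.5 °C incubation / Technique: TR-FRET 671 and 617 nm emission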
PABP polyA inh = PABP poly(A) RNA binding inhibitors, primary screen, biochemical, fluorescence polarization, uHTS; hit rate 1% among 290,000; Polyadenylate-binding protein 1 (Homo sapiens), P11940; calls only at 35 µM;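 further: calls also rest on retests at 20 µM and on dose response follow-up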
eIF4H inh = human eIF4H binding inhibitors, primary screen, translation initiation inhibitor project, biochemical, uHTS, fluorescence polarization. eIF4H fluorescence polarization binding assay. inhibition, % at 35 µM. hit rate 0.94% among 290,000. AID 2012, 2009;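 further: calls also rest on retests at 20 µM and on dose response follow-up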
UBC9 SUMO inh = inhibitors of in vitro SUMOylation cascade, primary screen, biochemical, HTRF, uHTS; SUMO-conjugating enzyme UBC9 (Homo sapiens), P63279; HTRF SUMOylation assay, SAE1/SAE2 + UBC9; inhibition, % at 35 µM; hit rate 0.36% among 290,000; AID 2006, 2009; in the data active means inhibition above about 50%, passing the limit was not always enough; inconclusive means no clear call, values can overlap the other calls
Target sequence (P63279 whole entry, looked up): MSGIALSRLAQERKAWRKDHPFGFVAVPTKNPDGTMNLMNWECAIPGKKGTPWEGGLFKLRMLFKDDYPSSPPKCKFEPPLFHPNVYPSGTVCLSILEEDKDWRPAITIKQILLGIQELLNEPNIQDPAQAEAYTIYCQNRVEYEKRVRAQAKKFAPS
eIF4E 4G PPI = eIF4E–eIF4G protein interaction inhibitors, primary screen, biochemical, uHTS, TR-FRET, eIF4GI fragment | Eukaryotic translation initiation factor 4E (Mus musculus) + Eukaryotic translation … | TR-FRET eIF4E-eIF4GI(517-606) binding, 2 h | inhibition, % at 21.7 µM | hit rate 0.37% among 220,000;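 active means inhibition above about 30%, limit read from the data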;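 further: 0% = full FRET control wells and 100% = background wells lacking eIF4GI fragment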
* hit, by the source's call; i = inactive; ? = inconclusive; / = no result given; + = active, no number. The list is not random: actives were taken first. Their share in the collection is about 1.8%. Unless noted, how the calls were made is not given here.

SMILES | MLLE-PAM2 inh | HCV core dimer | PABP polyA inh | eIF4H inh | UBC9 SUMO inh | eIF4E 4G PPI
CC(C)CN(C(=O)COC(=O)c1cc2c(s1)CCC2)C1CCS(=O)(=O)C1 (stereo not drawn) | 0.7 | 87.6* | + | 86.5* | 10.6 | 13.5
O=S(=O)(Nc1ncnc2sc3c(c12)CCC3)c1ccc(Cl)s1 | -0.7 | 46.6* | i | -2.5 | 0.7 | 0.1
NC(=O)c1c(NC(=O)C2CCCO2)sc2c1CCCCC2 (stereo not drawn) | 40.9* | 2.5 | i | 12.2 | 6.0 | 11.8
O=C1C=C(Nc2ccc(Cl)cc2Cl)CC(c2ccco2)C1 (stereo not drawn) | 11.2 | 0.6 | i | 20.1 | 12.5 | 2.5
CN1CCC(OC(=O)c2cccc(Cl)c2)CC1 | 3.2 | -0.2 | i | 8.9 | -0.7 | 3.1
c1ccc(-c2nc(SCc3nc4ccccc4[nH]3)c3oc4ccccc4c3n2)cc1 | -18.8 | / | / | / | / | /
CCOCc1cc(C)[nH]c(=O)c1C#N | 2.0 | -1.6 | i | 3.1 | -11.0 | 0.9
COCc1cc(=O)[nH]c(=S)[nH]1 | 40.4* | -1.8 | i | 0.6 | -0.5 | -4.7
Cn1sccc1=O | 36.9* | -10.4 | / | / | / | /
CCOC(=O)Cn1c2ccc(OC)cc2c2nc3ccccc3nc21 | 76.4 | 3.7 | ? | ? | 53.9* | -33.1
CCn1c(O)c(C=NCc2ccccc2)sc1=S | 19.5 | -0.9 | i | -8.8 | 10.5 | -1.0
CCOc1ccc(N2C(=O)S/C(=C\c3cccn3C)C2=O)cc1 | -0.2 | 0.1 | i | 3.9 | 14.9 | 5.9
O=C(CC1SC(N2CCOCC2)=NC1=O)Nc1cc([N+](=O)[O-])ccc1Cl (stereo not drawn) | 17.2 | -1.2 | + | ? | 9.4 | -0.4
CS(=O)(=O)N(CC(=O)NC1CCCC1)C1CCCCC1 | -1.9 | 0.1 | i | 1.3 | 13.3 | -1.1
O=C(Nc1ccc(N2CCOCC2)nc1)c1ccc(F)cc1 | 3.1 | 2.1 | i | 40.3* | -10.1 | 8.0
Cc1cc2c(n1-c1ccc(C(=O)O)cc1)CCCCC2 | / | / | + | 90.7* | 19.5 | /
Nc1c(C(=O)NCc2ccc(F)cc2)c2nc3ccccc3nc2n1CCCN1CCOCC1 | -1.7 | -1.1 | i | 3.8 | 44.9 | 11.7
O=C(CSc1ccc2nnc(-c3cccc(F)c3)n2n1)N1CCCc2ccccc21 | 3.1 | 7.5 | i | -4.9 | -1.1 | 2.8
CCOC(=O)C1=C(C)Nc2sc(C(=O)c3ccc(F)cc3)c(N)c2C1c1ccc(C(=O)OC)cc1 (stereo not drawn) | 9.0 | 6.2 | i | -6.4 | -0.4 | -0.5
COc1cc(N=c2ssnc2Cl)cc(OC)c1 | 27.9 | 4.9 | i | -8.3 | 17.3 | 63.1*
O=C(c1ccccc1)N1CCN(C(=O)c2nn3c(C(F)(F)F)cc(-c4ccco4)nc3c2Br)CC1 | -9.4 | 68.4* | i | 69.0* | 41.9 | /
CC(C)(CS(=O)(=O)[O-])NC(=O)CC[N+](C)(C)CCO | 0.6 | -483.9 | + | 87.8* | -80.8 | -16.4
Clc1ccc(CSc2nnc(CNc3cccc(Cl)c3)o2)cc1 | -3.7 | 3.7 | + | 63.0* | -0.9 | 5.8
O=C(O)[C@H]1Cc2ccccc2CN1S(=O)(=O)c1ccc(F)cc1 | 2.4 | -7.2 | i | 3.6 | 26.6 | 2.8
CC(=O)c1cccc(S(=O)(=O)N2CCN(CCOc3ccccc3)CC2)c1 | 43.7* | / | / | / | / | /
SMILES | MLLE-PAM2 inh | HCV core dimer | PABP polyA inh | eIF4H inh | UBC9 SUMO inh | eIF4E 4G PPI
O=C(CC1SC(N2CCOCC2)=NC1=O)Nc1ccccc1Cl (stereo not drawn) | 9.0 | / | / | / | / | /
O=C(CN1C(=O)S/C(=C\c2ccccc2)C1=O)NCCCn1ccnc1 | 43.4* | 4.8 | i | -1.9 | 10.6 | /
CC(C)CNC1=CC(=O)CC(c2ccco2)C1 (stereo not drawn) | 5.7 | 23.2 | + | 108.3* | 79.1 | -1.6
N=C1CCC(=N)c2c1c(O)c1ccccc1c2O | 61.9 | -22.6 | ? | ? | 63.1* | 16.3
CCn1c(=O)c(C(=O)CN2CCc3ccccc32)c(N)n(Cc2ccccc2)c1=O | -4.9 | 50.9* | i | ? | -3.1 | -0.2
COc1ccc(C(=O)Nc2ccc(C(=O)NCCc3ccc(OC)c(OC)c3)cc2)cc1 | 0.1 | 0.1 | i | -3.8 | 60.0* | 6.9
CC(/C=N\NC(=O)CN1CCN(Cc2ccccc2)CC1)=C\c1ccco1 | 11.5 | -4.3 | + | ? | 1.1 | 7.9
O=C(NCCS(=O)(=O)N1CCN(c2cccc(Cl)c2)CC1)c1cc(=O)c2ccccc2o1 | 6.8 | 10.6 | i | -5.5 | 2.4 | /
Cc1ccc(N(C(=O)c2csnn2)C(C(=O)NC2CCCC2)c2ccccn2)c(C)c1 (stereo not drawn) | 13.8 | -3.1 | i | -7.0 | 0.8 | /
NS(=O)(=O)c1ccc(N=Nc2ccc(O)c3ncccc23)cc1 | -21.4 | -20.9 | i | 9.0 | -47.9 | /
Cc1cccc(NC(=O)CCNC(=O)c2ccc(Br)cc2)c1 | 3.9 | -0.6 | i | 7.4 | -4.8 | /
Cn1cccc1C(=O)OCC(=O)Nc1sccc1C#N | -33.3 | / | / | / | / | /
CN(c1ccc(F)cc1)S(=O)(=O)c1ccc(Cl)c(C(=O)NCc2ccco2)c1 | 1.9 | / | / | / | / | /
C=C(CN(C)C)C(=O)c1ccc(OC2OC(COC(C)=O)C(OC(C)=O)C(OC(C)=O)C2OC(C)=O)cc1 (stereo not drawn) | 2.1 | / | / | / | / | /
CC(OC(=O)c1ccc(NC(=O)CC#N)cc1)C(=O)Nc1nc(-c2ccccc2)cs1 (stereo not drawn) | -8.2 | 20.6 | / | / | / | /
Cc1cc2cc(CNC(=O)CCC(=O)O)ccc2n1C | 16.7 | 4.1 | i | 2.8 | 33.1 | 1.0
COC(=O)c1cccc(NC(=O)CC2C(=O)NCCN2C(=O)Nc2cc(C)cc(C)c2)c1 (stereo not drawn) | -1.0 | -3.5 | i | -15.2 | 11.4 | /
COc1ccc(CCN2C(=O)c3cccc4c(C(=O)N5CCCCC5)ccc(c34)C2=O)cc1OC | -5.2 | 16.0 | i | 3.7 | 0.4 | 1.3
O=C(N/N=C/c1ccc([N+](=O)[O-])o1)c1cn2ccc3ccccc3c2n1 | -2.1 | -2.7 | + | 82.3* | / | 7.3
CCc1ccc(NC(=O)NCc2cccnc2)cc1 | -2.6 | -7.4 | i | 4.0 | -5.6 | /
COc1ccc(-c2csc(NC(=O)c3ccccc3NS(=O)(=O)c3ccc(F)c(F)c3)n2)cc1 | 5.7 | 22.4 | i | -1.8 | 66.6* | 2.6
CC1=CCC(C(=O)O)C(C(=O)NC2CCCCC2)C1 (stereo not drawn) | 5.8 | -13.4 | i | 70.3* | 18.4 | /

Source: PubChem
